Calls of active or inactive are those of the source. The calls are words filed in the database; no cut-off is given here.
Key:
Rattus norvegicus [1] = assay: Percent decrease in serum cholesterol relative to OVX control at 0.1 mg/kg in rat was determined (in vivo); assay type: functional
Method in brief: (§1)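 OVX Sprague–Dawley rats (75 days old), 5–6 per group, dosed once daily by oral gavage for 4 consecutive days, starting 14 days after ovariectomy. Vehicle was 20% β-hydroxycyclodextrin at 1 mL/kg, or 1.5% carboxymethylcellulose in some cases. Rats were fasted after the last dose and bled by cardiac puncture next morning.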

Rattus norvegicus [2] = assay: Percent decrease in serum cholesterol relative to OVX control at 1 mg/kg in rat; assay type: functional; method in brief: as §1
Rattus norvegicus [3] = assay: Minimum effective dose at which significant increase in uterine eosinophil peroxidase (EPO) activity in rat was determined (in vivo); assay type: functional; details: read-out: MED
Rattus norvegicus [4] = assay: Dose required to reduce serum cholesterol by 50% relative to OVX controls was determined (in vivo); assay type: functional; method in brief: as §1
MCF7 = assay: Inhibition of MCF-7 cell proliferation stimulated by 10e-[…] M 17-beta-estradiol; Not active at the doses tested; assay type: functional, cell-based, Homo sapiens
Estrogen receptor [5] = biological target: T1, Estrogen receptor (Homo sapiens, UniProt Q92731+P03372); assay: In vitro relative binding affinity by competition with [3H]17-beta-estradiol for estrogen receptor in MCF-7 cell lysate; Not active at the doses tested; assay type: cell-based
Method in brief: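 Human MCF-7 cell lysate (0.5–1.0 mg/mL total protein) incubated 18 h at 4 °C with 0.5 nM [3H]17β-estradiol and serial dilutions of test compound. Unbound radioligand removed with dextran/charcoal and centrifugation; bound label in the supernatant counted by scintillation. RBA = IC50(17β-estradiol)/IC50(test compound) × 100.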

Rattus norvegicus [6] = assay: Minimum effective dose at which significant increase in uterine weight/body weight in rat was determined (in vivo); expressed as % increase relative to ovariectomized (OVX) controls; assay type: functional
Method in brief: (§2)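 In 75-day OVX Sprague–Dawley rats dosed orally for 4 days, beginning 2 weeks post-ovariectomy with 5–6 rats per group, whole uteri were weighed the morning after fasting. MED is the lowest dose giving a significant (p≤0.05) rise in uterine weight/body weight, expressed as % increase over OVX controls ±SE.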

Rattus norvegicus [7] = assay: Percent decrease in serum cholesterol relative to OVX control at 10 mg/kg in rat was determined (in vivo); assay type: functional; method in brief: as §1
Rattus norvegicus [8] = assay: Minimum effective dose at which significant increase in uterine weight/body weight in rat was determined (in vivo); assay type: functional; details: read-out: MED; method in brief: as §2
Estrogen receptor [9] = biological target: T1, Estrogen receptor; details: mcf7
Rattus norvegicus [10] = assay: Percent protection of bone mineral density in the distal femur of 75-days old OVX rat at a dose of 0.01 mg/kg/day; assay type: functional
Method in brief: (§3)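 OVX Sprague–Dawley rats (6-month old, or 75-day old in one case) were dosed orally each day for 35 days, starting 4 days after ovariectomy. Digitized X-rays of the right distal femoral metaphysis gave BMD. % protection = (test − OVX)/(sham − OVX) × 100, reported ±SE.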

Rattus norvegicus [11] = assay: Percent protection of bone mineral density in the distal femur of OVX rat at a dose of 1 mg/kg/day; assay type: functional; method in brief: as §3
Rattus norvegicus [12] = assay: Percent protection of bone mineral density in the distal femur of 75-days old OVX rat at a dose of 0.1 mg/kg/day; assay type: functional; method in brief: as §3
Rattus norvegicus [13] = assay: Percent protection of bone mineral density in the distal femur of 75-days old OVX rat at a dose of 10 mg/kg/day; assay type: functional; method in brief: as §3
Rattus norvegicus [14] = assay: Percent decrease in serum cholesterol relative to OVX control at 10 mg/kg in rats; assay type: functional; method in brief: as §1
Rattus norvegicus [15] = assay: Percent decrease in serum cholesterol relative to OVX control at 0.1 mg/kg in rats; assay type: functional; method in brief: as §1
Rattus norvegicus [16] = assay: Percent decrease in serum cholesterol relative to OVX control at 1.0 mg/kg in rats; assay type: functional; method in brief: as §1
Rattus norvegicus [17] = assay: Eosinophil peroxidase activity expressed as Vmax was determined in rat (in vivo); assay type: functional

IC50 (MCF7) | relative binding affinity (RBA) (Estrogen receptor [5]) | IC50 (Estrogen receptor [9]) | Compound | Decrease (Rattus norvegicus [1]) | Decrease (Rattus norvegicus [2]) | minimal effective dose (Rattus norvegicus [3]) | ED50 (Rattus norvegicus [4]) | Increase (Rattus norvegicus [6]) | Decrease (Rattus norvegicus [7]) | minimal effective dose (Rattus norvegicus [8]) | Protection (Rattus norvegicus [10]) | Protection (Rattus norvegicus [11]) | Protection (Rattus norvegicus [12]) | Protection (Rattus norvegicus [13]) | Decrease (Rattus norvegicus [14]) | Decrease (Rattus norvegicus [15]) | Decrease (Rattus norvegicus [16]) | Increase (Rattus norvegicus [17])
Not Active | inactive |  | O=C(O)c1ccc2c(C(=O)c3ccc(OCCN4CCCCC4)cc3)c(-c3ccc(O)cc3)sc2c1 | -16.4% | 12.5% | > 10 mg/kg | 9 mg/kg | 40.8% | 53.3% | 1 mg/kg |  |  |  |  |  |  |  | 
 |  | 0.035 µM | Cl.O=C(c1ccc(OCCN2CCCCC2)cc1)c1c(-c2ccc(O)cc2)sc2ccccc12 | 70.7% | 69.9% | > 10 mg/kg | < 0.1 mg/kg | 39.2% | 67.4% | 0.1 mg/kg | -1.3% | 41.8% | -4% | 26.7% |  |  |  | 
 |  | 1 µM | O=C(c1ccc(OCCN2CCCCC2)cc1)c1c(-c2ccc(C(F)(F)F)cc2)sc2cc(O)ccc12 |  |  | 5 mg/kg | 0.4 mg/kg |  |  | 5 mg/kg |  |  |  |  | 71.5% |  |  | 
 |  | 0.03 µM | CC(C)c1ccc(-c2sc3cc(O)ccc3c2C(=O)c2ccc(OCCN3CCCCC3)cc2)cc1 | -24.1% | 47.1% | 1 mg/kg | 3.6 mg/kg | 24.9% | 48.5% | 0.1 mg/kg |  |  |  |  |  |  |  | 33.3 Vmax
 |  | 0.005 µM | CCc1ccc(-c2sc3cc(O)ccc3c2C(=O)c2ccc(OCCN3CCCCC3)cc2)cc1 | 3.3% | 37.2% | 1 mg/kg | 4.3 mg/kg | 29.7% | 57.4% | 10 mg/kg |  |  |  |  |  |  |  | 39.9 Vmax

Compound | IC50 (MCF7) | relative binding affinity (RBA) (Estrogen receptor [5]) | IC50 (Estrogen receptor [9]) | Decrease (Rattus norvegicus [1]) | Decrease (Rattus norvegicus [2]) | minimal effective dose (Rattus norvegicus [3]) | ED50 (Rattus norvegicus [4]) | Increase (Rattus norvegicus [6]) | Decrease (Rattus norvegicus [7]) | minimal effective dose (Rattus norvegicus [8]) | Protection (Rattus norvegicus [10]) | Protection (Rattus norvegicus [11]) | Protection (Rattus norvegicus [12]) | Protection (Rattus norvegicus [13]) | Decrease (Rattus norvegicus [14]) | Decrease (Rattus norvegicus [15]) | Decrease (Rattus norvegicus [16]) | Increase (Rattus norvegicus [17])
O=C(c1ccc(OCCN2CCCCC2)cc1)c1c(Cc2ccc(O)cc2)sc2cc(O)ccc12 |  |  | 0.005 µM |  |  | > 10 mg/kg | 4 mg/kg | 36.9% |  | 5 mg/kg |  |  |  |  | 54% | -17.6% | 41.7% | 

Reference: ChEMBL document CHEMBL1130160 (J Med Chem, 1997)
